Experimental data gathered from unrelated publications.
Lines come from different studies, so protocols differ.
Target: Serine/threonine-protein kinase Chk1 (CHEK1, Homo sapiens, UniProt O14757)
Residues used in one study (O14757 1-476): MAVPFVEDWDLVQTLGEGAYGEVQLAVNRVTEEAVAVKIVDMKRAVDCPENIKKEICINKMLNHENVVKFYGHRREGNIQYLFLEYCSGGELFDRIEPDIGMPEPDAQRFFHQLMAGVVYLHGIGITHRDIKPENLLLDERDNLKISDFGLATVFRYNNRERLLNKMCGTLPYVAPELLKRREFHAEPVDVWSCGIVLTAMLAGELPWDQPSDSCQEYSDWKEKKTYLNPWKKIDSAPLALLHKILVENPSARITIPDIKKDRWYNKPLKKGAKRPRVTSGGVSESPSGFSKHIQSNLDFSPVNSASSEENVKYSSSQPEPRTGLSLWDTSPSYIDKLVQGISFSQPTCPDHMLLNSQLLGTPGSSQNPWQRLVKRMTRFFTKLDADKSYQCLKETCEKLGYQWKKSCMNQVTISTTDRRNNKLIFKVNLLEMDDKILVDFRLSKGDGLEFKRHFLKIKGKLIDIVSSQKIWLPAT

Compound	observed	mode	technique	concentration	endpoint	value
C=CC(=O)N1CCC[C@@H](n2nc(-c3ccc(Oc4ccccc4)cc3)c3c(N)ncnc32)C1	enzyme activity	inhibitor		1 µM	inhibition	10%
CCCCC(=O)Nc1ccc(-c2ccc3ncn(CCC)c(=O)c3c2)cn1	binding		competition with immobilised ligand	0.5 µM	remaining binding	86%
C1=C/COCc2cc(ccc2OCCN2CCCC2)Nc2nccc(n2)-c2cccc(c2)COC/1	cell-free assay			0.1 µM	remaining signal	100%
COc1ccc2[nH]c3c4[nH]c5ccc(OC)cc5c4c4c(c3c2c1)C(=O)NC4=O	binding			1 µM	remaining binding	12%
C#Cc1cnc(Nc2ccnc(CO)c2)nc1Nc1ccccc1S(C)(=O)=NC#N (stereo not drawn)	cell-free assay			1 µM	remaining signal	38%
COc1ccc2oc(-c3ccc4nc(N)oc4c3)c/c(=N\c3ccccc3NC(=O)CCN)c2c1	binding			1 µM	remaining binding	87%
N#Cc1ccc(NC(=O)Nc2ccccc2)cc1	cell-free assay		competition with immobilised ligand	25 µM	remaining binding	91%
CC#CC(=O)N1CCC[C@H]1c1nc(-c2ccc(C(=O)Nc3ccccn3)cc2)c2c(N)nccn12	enzyme activity	inhibitor		1 µM	inhibition	20%
C[C@H]1CC[C@H](n2c3cnccc3c3cnc(Nc4ccc5c(n4)CCN(C(=O)CO)C5)nc32)CC1	cell-free assay			1 µM	remaining signal	93%
